17 compounds from ChEMBL document CHEMBL1130018, “Synthesis and anticonvulsant activities of 3,3-dialkyl- and 3-alkyl-3-benzyl-2-piperidinones (delta-valerolactams) and hexahydro-2H-azepin-2-ones (epsilon-caprolactams)” (J Med Chem, 1997) can be followed below.

In series [1] the target is GABA-A receptor; anion channel. Briefly: Ability to displace radioligand [35S]TBPS from Gamma-aminobutyric acid A receptor binding site in rat brain membranes. It counts as cell membranes. In outline: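 Values are mean and range from duplicate experiments, each run in triplicate. For some lactams the values are mean ± SEM of three experiments run in triplicate. Read-out is IC50 (mM) for displacement of [35S]TBPS.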

Series [2] can be described thus: Neurotoxicity was evaluated by a rotarod test. It counts as toxicity. To be noted: mouse. In outline: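 Mice were given at least four i.p. doses of compound in 30% polyethylene glycol at 0.01 mL/g, with six per dose, then tested on the rotorod. TD50 is the dose at which 50% failed, with 95% fiducial limits. Where these could not be calculated, the highest all-nontoxic dose and the lowest all-toxic dose are given instead.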
On the technique in general: Falling from the rotarod earlier than controls is read as motor impairment.

Series [3] concerns the target GABA-A receptor; anion channel (Rattus norvegicus) (UniProt O09028+P15431+P18506+P18508+P19969+P20236+P23574+P23576+P28471+P28473+P30191+P62813+P63079+P63138+Q91ZM7+Q9ES14). The series can be described thus: Induced potentiation of 3 uM GABA-mediated chloride currents at 1 mM in the presence of 3 mM alpha-IMGBL (picrotoxin antagonist). In kind it is functional. In outline:
(§1)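 Whole-cell peak current evoked by 3 μM GABA, with test compound alone or with 3 mM α-isopropyl-α-methyl-γ-butyrolactone, in cultured rat hippocampal neurons. Each peak was normalized to the peak from 3 μM GABA alone on the same cell, with 100% meaning no change. Values are mean ± SEM over 5–14 cells. Alone vs plus antagonist was compared by Student's t test.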

For series [4], the species on record is Mus musculus. The series can be described thus: Anticonvulsant activity expressed as dose at which 50% of the mice were protected from tonic hindlimb seizures induced by maximal electroshock (MES). It counts as functional. In outline:
(§2)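 Mice were given at least four doses, with six animals per dose. Compound was dissolved in 30% polyethylene glycol and injected i.p. at 0.01 mL/g body weight. Challenge was pentylenetetrazole 85 mg/kg (clonic seizures) or maximal electroshock (tonic hindlimb extension). ED50 is the dose protecting 50%, with 95% fiducial limits.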

Series [5] relates to Mus musculus. Briefly: Anticonvulsant activity expressed as dose at which 50% of the mice were protected from clonic seizures induced by pentylenetetrazole (85 mg/Kg). In kind it is functional. In outline: as §2
For series [6], the species on record is Rattus norvegicus. Briefly: Antagonism of compound (600 uM) induced potentiation of 3 uM GABA-mediated chloride currents in cultured rat hippocampal neurons. It counts as functional. Put shortly:
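Cultured rat hippocampal neurons. Test compound was applied with 3 μM GABA, with and without α-isopropyl-α-methyl-γ-butyrolactone (3 mM). Peak current was normalized to the peak from 3 μM GABA alone on the same cell, where 100% means no change. Mean ± SEM over N cells; Student's t test compared compound alone with compound plus antagonist.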

Series [7] can be described thus: Protective Index (PI) determined as the ratio of toxic dose (TD50) and effective dose (ED50 (PTZ)). Particulars: mouse; read-out: PI. It counts as ADME. In outline: (§3)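 The protective index was calculated as rotorod TD50 divided by the ED50 against PTZ- or MES-induced seizures. All values come from i.p. dosing in 30% polyethylene glycol in mice, six per dose.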

Series [8] in a line: Protective Index (PI) determined as the ratio of toxic dose (TD50) and effective dose (ED50 (MES)). It counts as ADME. To be noted: mouse; read-out: PI. In outline:
as §3

The species named for series [9] is Rattus norvegicus. The series can be described thus: Antagonism of compound (200 uM) induced potentiation of 3 uM GABA-mediated chloride currents in cultured rat hippocampal neurons. It counts as functional. In outline: as §1
The species named for series [10] is Rattus norvegicus. The series can be described thus: Antagonism of compound (300 uM) induced potentiation of 3 uM GABA-mediated chloride currents in cultured rat hippocampal neurons. It counts as functional. In outline: as §1
The species entered for series [11] is Rattus norvegicus. The series can be described thus: Antagonism of compound (1 mM) induced potentiation of 3 uM GABA-mediated chloride currents in cultured rat hippocampal neurons. In kind it is functional. In outline:
as §1

Series [12] relates to Mus musculus. Briefly: Anticonvulsant activity expressed as dose at which 50% of the mice were protected from clonic seizures induced by pentylenetetrazole (85 mg/Kg); cytotoxicity observed at 300 mg/kg. In kind it is functional.

As for `CC1CCCNC1=O` (configuration not stated), in series [1], the IC50 (in general, the concentration that inhibits the measured activity by half) stood at 27.7 mM. Further, the TD50 – broadly, the 50% point of the dose-response relation for the toxic effect studied – in series [2] is greater than 600 mg/kg.

For the compound `CCC1(Cc2ccccc2)CCCCNC1=O` (configuration not stated), the Response was 107% in series [3] and 128% in the series filed under Rattus norvegicus [6]. This compound also had an IC50 in series [1] of 0.09 mM. Besides, the 50% effective dose (ED50) in the series filed under Mus musculus [4] and in the series on Mus musculus [5] was greater than 100 mg/kg in each case. The compound further displayed a TD50 in series [2] greater than 100 mg/kg.

With `O=C1CCCCN1`, in [1], the IC50 worked out at 197 mM. Further, the ED50 – broadly, the dose that gives a 50% effect, or the effect in half of the subjects – in the series filed under Mus musculus [4] is greater than 600 mg/kg. Further, the TD50 in [2] is greater than 600 mg/kg.

`CCC1(C)CC(=O)NC1=O` (configuration not stated) [ETHOSUXIMIDE]: the selectivity ratio in series [7] is 2.35; in series [8] it was less than 0.67. For the same compound, the ED50 in the series filed under Mus musculus [4] is greater than 562 mg/kg. Also, the TD50 in series [2] came to 378 mg/kg.

As to `CCC1(CC)CCNC1=O`, the selectivity ratio in series [7] was determined as 5.65; in series [8], 1.49.

Take `CCC1CCCNC1=O` (configuration not stated): the results for the selectivity ratio in series [7] and in series [8] were greater than 1.09 and greater than 0.59, respectively. This compound had an IC50 in series [1] of 8.78 mM. The results for the ED50 in the series filed under Mus musculus [4] and with Mus musculus [5] were 550 mg/kg and 297 mg/kg, respectively. Further, the TD50 in [2] was greater than 325 mg/kg.

Consider `CCCC(CCC)C(=O)O` [VALPROIC ACID], for which the ED50 in the series listed under Mus musculus [4] was 206 mg/kg.

Turning to `O=C1NCCC1Cc1ccccc1` (configuration not stated), the figures for the selectivity ratio in series [7] and in series [8] were 2.03 and 3.51, respectively.

`CCC1(CC)CCCCNC1=O`: the selectivity ratio in series [7] is 0.58; in [8] it was 0.74. Moreover, the Response in [3] came to 105%; in the series listed under Rattus norvegicus [9], 117%. In addition, the IC50 in series [1] stood at 0.38 mM. Moreover, the ED50 in the series listed under Mus musculus [4] is 178 mg/kg; in the series with Mus musculus [5], 226 mg/kg. For the same compound, in series [2], the TD50 amounted to 131 mg/kg.

`CCC1(Cc2ccccc2)CCCNC1=O` (configuration not stated): the selectivity ratio was found to be 1.69 in series [7] and 1.47 in [8]. In addition, the Response in series [3] came to 93%; in the series listed under Rattus norvegicus [10], 138%. This compound also came in with an IC50 in [1] of 0.27 mM. Besides, the ED50 in the series filed under Mus musculus [4] turned out to be 70 mg/kg. Also, the TD50 in [2] was 103 mg/kg.

For `CCC1CCCCNC1=O` (configuration not stated), the figures for the selectivity ratio in series [7] and in series [8] were 0.69 and 0.58, respectively. Also, the IC50 in [1] came to 3.2 mM. For the same compound, the 50% effective dose (ED50) in the series filed under Mus musculus [4] is 249 mg/kg; in the series with Mus musculus [5] it was 210 mg/kg. For the same compound, in series [2], the TD50 worked out at 145 mg/kg.

For the compound `CCC1(CC)CCCNC1=O`, the figures for the selectivity ratio in series [7] and in series [8] were 4.46 and 3.06, respectively. In addition, the values for the Response (in series [3]; in the series filed under Rattus norvegicus [11]) were 102% and 142%, respectively. In addition, the IC50 in [1] was found to be 1.31 mM. Further, the ED50 stood at 54 mg/kg in the series filed under Mus musculus [4] and 37 mg/kg with Mus musculus [5]. Further, the TD50 in series [2] was determined as 165 mg/kg.

As to `O=C1NCCCC1Cc1ccccc1` (configuration not stated), the selectivity ratio was 3.52 in series [7] and 7.05 in series [8]. For the same compound, the IC50 in series [1] came out at 1.44 mM. Moreover, the ED50 in the series listed under Mus musculus [4] turned out to be 41 mg/kg; with Mus musculus [5], 82 mg/kg. The same compound registered a TD50 in series [2] of 289 mg/kg.

Take `CCC1(C)CCCNC1=O` (configuration not stated): the values for the selectivity ratio in series [7] and in series [8] were 2.25 and 1.9, respectively. In series [1], the IC50 was 4.41 mM. In addition, the figures for the ED50 in the series listed under Mus musculus [4] and in the series on Mus musculus [5] were 199 mg/kg and 168 mg/kg, respectively. In [2], the TD50 was found to be 378 mg/kg.

Turning to `CCC1(c2ccccc2)C(=O)NC(=O)NC1=O` [PHENOBARBITAL], the values for the selectivity ratio in [7] and in [8] were 4 and 5.18, respectively. Further, in the series filed under Mus musculus [4], the ED50 was 17 mg/kg. Besides, the TD50 in series [2] amounted to 88 mg/kg.

On to `CC1(Cc2ccccc2)CCCNC1=O` (configuration not stated), for which the figures for the selectivity ratio in series [7] and in [8] were 2.23 and 2.5, respectively. Further, in [1], the IC50 came to 0.73 mM. The compound also came in with an ED50 in the series filed under Mus musculus [4] of 50 mg/kg. In series [2], this compound gave a TD50 of 125 mg/kg.

With `O=C1CCCCCN1` [CAPROLACTAM], the selectivity ratio in series [7] and in [8] was less than 1 in each case. Further, the IC50 in series [1] came to 17.4 mM. Besides, the ED50 in the series on Mus musculus [12] and in the series filed under Mus musculus [4] was greater than 300 mg/kg each time. In series [2], this compound gave a TD50 of less than 300 mg/kg.
